IC50 and Activity data for 45 compounds are collected here from ChEMBL document CHEMBL1177866, “Synthesis, antiproliferative activity evaluation and structure-activity relationships of novel aromatic urea and amide analogues of N-phenyl-N'-(2-chloroethyl)ureas” (Eur J Med Chem, 2010).

For one experiment, the system named is HT-29. The experiment can be described thus: Antiproliferative activity against human HT-29 cells after 48 hrs. Format: functional, cell-based. The conditions noted are these: HT-29, 48 h. The procedure, abridged: (§1)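 TCA fixation, sulforhodamine B stain, absorbance 585 nm minus day-of-treatment background plate; inhibition vs DMSO control; at least triplicate; IC50 accepted if within-experiment variability under 10%.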

A further experiment has as its system M21. The experiment can be described thus: Antiproliferative activity against human M21 cells after 48 hrs. Conditions: M21, 48 h. Format: functional, cell-based. The procedure, abridged:
as §1

In another experiment the test system is MCF7. As to the kind of experiment: Antiproliferative activity against human MCF7 cells after 48 hrs. The format is functional, cell-based. The conditions noted are these: MCF7, 48 h. A digest of the protocol:
as §1

The target of experiment [1] is Tubulin beta (Homo sapiens) (UniProt P68371+Q9H4B7+Q13509+P04350+Q3ZCM7+P07437+Q13885+Q9BVA1+Q9BUF5+A6NNZ2). The experiment can be described thus: inhibition of beta tubulin acylation in human M21 cells assessed as beta-tubulin band migration by Western blotting. Format: cell-based. The procedure, abridged: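 Floating plus adherent cells pooled, lysed in Laemmli buffer, 10% SDS-PAGE, nitrocellulose; blocked in TBS pH 7.4 with 5% milk/0.1% Tween 20, probed with monoclonal anti-β-tubulin 1:500 then peroxidase anti-mouse 1:2500.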
For orientation: A western blot detects proteins with antibodies after separation by electrophoresis.

As usually defined, the IC50 is the midpoint of a concentration-inhibition curve. Low values mean greater potency in that assay, high ones weaker potency in that assay.

The source made the active and inactive calls. No cut-off for these calls is given here.

With `CCNC(=O)NCc1ccc(C(C)(C)C)cc1`, the IC50 in the experiment on HT-29, with M21 and with MCF7 was more than 100 µM in each case.

For `CCCCCc1cccc(NC(=O)NC(=O)CCl)c1`, the half-inhibitory concentration (IC50) worked out at 8.4 µM in the experiment with HT-29, 3.5 µM with M21 and 8.3 µM in the experiment on MCF7. Further, in experiment [1], the outcome was inactive.

Regarding `CCNC(=O)Nc1cccc(CCCCCO)c1`, the IC50 in the experiment on HT-29, in the experiment with M21 and with MCF7 was more than 100 µM in each case.

As to `C=CC(=O)Nc1cccc(CCCCCOC)c1`, the IC50 with HT-29 was 40 µM; in the experiment with M21, 48 µM; with MCF7, more than 100 µM.

With `COCCCCCc1cccc(NC(=O)CCl)c1`, the IC50 with HT-29 is 13 µM; in the experiment with M21, 6.9 µM; with MCF7, 12 µM. Besides, in experiment [1], the outcome was inactive.

With `COCCCCCc1cccc(NC(=O)CCCl)c1`, the IC50 in the experiment on HT-29, with M21 and in the experiment on MCF7 was more than 100 µM in each case.

Take `CC(C)(C)c1ccc(CNC(=O)CCCl)cc1`: the values for the IC50 in the experiment with HT-29, in the experiment with M21 and in the experiment with MCF7 were 87 µM, more than 100 µM and 67 µM, respectively.

Take `O=C(CCCCl)Nc1ccc(I)cc1`: the half-inhibitory concentration (IC50) in the experiment with HT-29, with M21 and in the experiment on MCF7 was more than 100 µM in each case.

With `O=C(NCCCCl)Nc1ccc(I)cc1`, the IC50 in the experiment on HT-29 is 90 µM; in the experiment with M21 it was more than 100 µM; in the experiment on MCF7 it was more than 100 µM.

For the compound `CC(C)(C)c1ccc(NC(=O)CCCl)cc1`, the IC50 with HT-29 is 88 µM; with M21, 74 µM; with MCF7, 49 µM.

As for `CC(C)(C)c1ccc(NC(=O)CCCCl)cc1`, the IC50 in the experiment with HT-29, with M21 and with MCF7 was more than 100 µM throughout.

Consider `O=C(CCl)Nc1ccc(I)cc1`, for which the half-inhibitory concentration (IC50) in the experiment with HT-29 was 9.7 µM; in the experiment on M21 it was 5.1 µM; in the experiment on MCF7, 6.2 µM. Moreover, the outcome in experiment [1] was inactive.

As to `O=C(NCCCCl)Nc1cccc(CCCCCO)c1`, the figures for the IC50 in the experiment on HT-29, in the experiment on M21 and with MCF7 were 19 µM, 35 µM and more than 100 µM, respectively.

In the case of `CCNC(=O)Nc1cccc(CCCCCOC)c1`, the IC50 in the experiment with HT-29, in the experiment with M21 and in the experiment on MCF7 was more than 100 µM each time.

With `CCCCCc1cccc(NC(=O)CCl)c1`, the IC50 came to 12 µM with HT-29, 1.4 µM in the experiment with M21 and 5.7 µM in the experiment on MCF7. Moreover, the outcome in experiment [1] was inactive.

On to `CCNC(=O)Nc1cccc(CCCCC(C)=O)c1`, for which the IC50 in the experiment on HT-29 was 40 µM; with M21, more than 100 µM; in the experiment with MCF7, more than 100 µM.

Turning to `COCCCCCc1cccc(NC(=O)CCCCl)c1`, the IC50 with HT-29, in the experiment with M21 and in the experiment on MCF7 was more than 100 µM each time.

Take `CC(C)(C)c1ccc(NC(=O)CCl)cc1`: the IC50 in the experiment on HT-29 worked out at 15 µM; in the experiment with M21 it was 5.4 µM; in the experiment on MCF7, 5.4 µM. Further, the outcome in experiment [1] was inactive.

Regarding `C=CC(=O)Nc1cccc(CCCCC(C)=O)c1`, the results for the IC50 in the experiment with HT-29, in the experiment with M21 and in the experiment with MCF7 were 29 µM, 33 µM and 99 µM, respectively.

Regarding `CCCCCc1cccc(NC(=O)CCCCl)c1`, the IC50 in the experiment on HT-29, in the experiment with M21 and with MCF7 was more than 100 µM each time.

Turning to `CCCCCc1cccc(NC(=O)CCCl)c1`, the values for the IC50 in the experiment on HT-29, in the experiment with M21 and with MCF7 were 46 µM, 54 µM and 54 µM, respectively.

Regarding `CC(=O)CCCCc1cccc(NC(=O)CCCCl)c1`, the IC50 in the experiment on HT-29, with M21 and with MCF7 was more than 100 µM each time.

In the case of `CC(C)(C)c1ccc(CNC(=O)CCl)cc1`, the values for the half-inhibitory concentration (IC50) with HT-29, with M21 and in the experiment with MCF7 were 18 µM, 16 µM and 23 µM, respectively. The result in experiment [1] was inactive.

As for `CC(=O)CCCCc1cccc(NC(=O)NCCCCl)c1`, the IC50 with HT-29 was found to be 41 µM; with M21 it was 36 µM; with MCF7 it was 71 µM.

In the case of `O=C(CCl)NC(=O)Nc1ccc(I)cc1`, the IC50 in the experiment on HT-29 stood at 11 µM; with M21, 8.1 µM; in the experiment with MCF7 it was 4.9 µM.

In the case of `C=CC(=O)NCc1ccc(C(C)(C)C)cc1`, the IC50 is more than 100 µM in the experiment on HT-29, 72 µM in the experiment on M21 and more than 100 µM with MCF7.

Take `O=C(CCl)NC(=O)Nc1cccc(CCCCCO)c1`: the IC50 was 10 µM in the experiment with HT-29, 4.6 µM in the experiment with M21 and 5.7 µM with MCF7. The result in experiment [1] was inactive.

For `C=CC(=O)Nc1cccc(CCCCC)c1`, the IC50 is 31 µM in the experiment with HT-29, 27 µM in the experiment on M21 and 49 µM in the experiment on MCF7.

As for `CC(C)(C)c1ccc(CNC(=O)CCCCl)cc1`, the figures for the IC50 in the experiment on HT-29, in the experiment on M21 and in the experiment on MCF7 were 72 µM, 69 µM and 92 µM, respectively.

As for `CC(C)(C)c1ccc(NC(=O)NC(=O)CCl)cc1`, the IC50 with HT-29 was 6.5 µM; in the experiment on M21, 1.4 µM; in the experiment on MCF7 it was 2 µM.

Turning to `CCCCCc1cccc(NC(=O)NCC)c1`, the IC50 turned out to be 16 µM with HT-29, 36 µM in the experiment with M21 and 67 µM in the experiment with MCF7.

On to `O=C(CCCl)Nc1ccc(I)cc1`, for which the results for the IC50 in the experiment on HT-29, with M21 and in the experiment with MCF7 were 18 µM, 20 µM and 26 µM, respectively. In experiment [1], the result was inactive.

For the compound `O=C(CCCl)Nc1cccc(CCCCCO)c1`, the half-inhibitory concentration (IC50) in the experiment on HT-29, in the experiment with M21 and in the experiment on MCF7 was more than 100 µM in each case.

In the case of `C=CC(=O)Nc1ccc(C(C)(C)C)cc1`, the IC50 in the experiment on HT-29 came out at 24 µM; in the experiment with M21 it was 22 µM; with MCF7 it was 29 µM. Also, the outcome in experiment [1] was inactive.

For `CCCCCc1cccc(NC(=O)NCCCCl)c1`, the IC50 in the experiment on HT-29 stood at 28 µM; with M21, 24 µM; with MCF7, 26 µM.

As for `C=CC(=O)Nc1cccc(CCCCCO)c1`, the IC50 in the experiment on HT-29 is more than 100 µM; with M21, 98 µM; in the experiment with MCF7, more than 100 µM.

For the compound `O=C(CCCCl)Nc1cccc(CCCCCO)c1`, the IC50 in the experiment with HT-29, in the experiment with M21 and with MCF7 was more than 100 µM each time.

For `CC(=O)CCCCc1cccc(NC(=O)CCCl)c1`, the IC50 in the experiment with HT-29, with M21 and in the experiment with MCF7 was more than 100 µM each time.

In the case of `COCCCCCc1cccc(NC(=O)NC(=O)CCl)c1`, the values for the IC50 in the experiment on HT-29, with M21 and in the experiment with MCF7 were 10 µM, 4.2 µM and 6.1 µM, respectively. Further, the outcome in experiment [1] was inactive.

Regarding `CC(C)(C)c1ccc(CNC(=O)NCCCCl)cc1`, the IC50 in the experiment on HT-29 came to 19 µM; with M21, 11 µM; in the experiment on MCF7, 17 µM.

As for `CC(C)(C)c1ccc(NC(=O)NCCCCl)cc1`, the IC50 with HT-29 was determined as 28 µM; in the experiment on M21, 35 µM; in the experiment on MCF7, 49 µM.

On to `C=CC(=O)Nc1ccc(I)cc1`, for which the figures for the IC50 with HT-29, with M21 and in the experiment with MCF7 were 15 µM, 11 µM and 17 µM, respectively. Further, in experiment [1], the result was inactive.

Regarding `CCNC(=O)Nc1ccc(I)cc1`, the IC50 with HT-29, in the experiment on M21 and with MCF7 was more than 100 µM throughout.

Take `COCCCCCc1cccc(NC(=O)NCCCCl)c1`: the IC50 came to 56 µM in the experiment with HT-29, 51 µM in the experiment with M21 and 50 µM with MCF7.

In the case of `CC(C)(C)c1ccc(CNC(=O)NC(=O)CCl)cc1`, the IC50 with HT-29 stood at 7.1 µM; in the experiment on M21, 2.4 µM; in the experiment with MCF7, 2.8 µM. The result in experiment [1] was inactive.
